Assay outcomes deposited in PubChem by several laboratories.
SR-BI uptake up = activators of SR-BI mediated DiI-HDL uptake, primary screen, ldlA[mSR-BI] CHO cells, DiI fluorescence; 3 h; 100 = double the neutral-control signal; activation, % at 12.5 µM; actives 0.096% (n = 320,000); AID 504775, 2011;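 active = mean replicate activation of at least 60% and every replicate at or above 60%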;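 note: 0% = median plate neutral-control signal and 100% = twice that signal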
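Material – SR-BI-overexpressing, LDLR-lacking CHO cells · Medium – BSA-supplemented, HEPES-buffered Ham's F12, pH 7.4 · Doses – single concentration · Times – compound with DiI-HDL co-incubation, 3 h at 37 °C · Measured by – bottom-read fluorescence, 550/595 nm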
FXN GAA850 act = FXN promoter activators, primary screen, cell-based, luciferase luminescence, HEK293 lucGAA850; activation, % at 6 µM; HEK293 lucGAA850 FXN promoter luciferase reporter, 24 h; percent of 10 µM SAHA response; actives 0.56% (n = 360,000);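 active = activation above the average of all compounds screened plus 3 SD, cutoff fixed separately per campaign, cut at about 7.5% in these data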;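 note: 0% = DMSO wells and 100% = 10 µM SAHA wells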
AHR act = AHR activators, primary screen, cell-based, luminescence, luciferase reporter, human; AID 2796, 2010; AHR-responsive luciferase reporter cells; activation, % at 5 µM; actives 2.5% (n = 320,000); in the data active = activation above about 47%;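 note: 0% = vehicle wells and 100% = reference agonist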
SR-BI DiI inh = inhibitors of SR-BI mediated HDL lipid uptake, primary screen, ldlA[mSR-BI] cells, fluorescence, single point | Scavenger receptor class B member 1 (Mus musculus), Q61009 | ldlA[mSR-BI] CHO cells, DiI-HDL uptake fluorescence, 3 h | inhibition, % at 12.5 µM | actives 0.96% (n = 320,000) | AID 488896, 2010;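 active = mean replicate inhibition of at least 70% and a set share of replicates each scoring 70 or more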;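 note: 0% = median of neutral control wells and 100% = median of positive control wells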
JMJD2C inh = inhibitors of GASC-1 histone demethylase, primary screen, biochemical, fluorescence, DELFIA europium. Lysine-specific demethylase 4C (Homo sapiens), Q9H3R0. GST-JMJD2C(1-420) H3K9me3 demethylation. inhibition, % at 2.35 µM. actives 0.069% (n = 330,000);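 active = more than half of a compound's replicate wells show inhibition beyond 50%, single wells judged on their own value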;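 note: signal counts dimethyl H3K9 product captured on neutravidin plate; 0% = median of DMSO wells and 100% = 0.3 times that DMSO median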
Target sequence (Q9H3R0 1-420 limits assumed): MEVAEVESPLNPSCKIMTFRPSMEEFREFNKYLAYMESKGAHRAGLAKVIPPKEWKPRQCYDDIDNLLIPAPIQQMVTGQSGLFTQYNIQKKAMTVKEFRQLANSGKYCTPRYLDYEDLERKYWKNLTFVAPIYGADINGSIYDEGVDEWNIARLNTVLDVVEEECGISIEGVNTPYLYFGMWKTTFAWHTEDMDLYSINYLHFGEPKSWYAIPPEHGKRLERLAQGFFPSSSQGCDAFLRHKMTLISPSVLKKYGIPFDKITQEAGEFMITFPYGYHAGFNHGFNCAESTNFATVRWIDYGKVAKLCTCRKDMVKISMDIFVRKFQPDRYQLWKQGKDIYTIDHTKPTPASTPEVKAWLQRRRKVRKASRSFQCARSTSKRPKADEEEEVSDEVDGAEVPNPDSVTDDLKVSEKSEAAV
Numbers without * were called inactive; ? = inconclusive; . = no result given. Rows were chosen to be rich in hits. Some 3.7% of all compounds tested hit in one or more screens of this group.

SMILES	SR-BI uptake up	FXN GAA850 act	AHR act	SR-BI DiI inh	JMJD2C inh
CC(C)NC(=O)C1(C)CCN1C/C=C/c1ccccc1 (stereo not drawn)	.	1	.	.	.
O=C(NCCN1CCN(C(=O)c2ccc(Br)cc2)CC1)c1ccc(Br)cc1	-71	1	4	71*	2
Cc1c(N)cc(C(=O)N2CCOCC2)cc1[N+](=O)[O-]	31	0	-1	-31	-8
c1cncc(-c2nc(NCc3ccc4c(c3)OCO4)c3ccccc3n2)c1	-53	0	64*	53	19
COc1ccc(Nc2cc3n(c(=O)n2)CCc2cc(OC)c(OC)cc2-3)cc1	-9	1	1	9	1
COc1ccc(/C=N/NC(=O)c2cc(-c3ccc4c(c3)OCO4)n[nH]2)cc1OC	-31	2	73*	31	2
O=C(O)c1ccc(N=Nc2c(O)[nH]c3cc(Cl)ccc23)cc1	1	9.8*	30	-1	6
COc1ccc(N=c2oc3cc(O)ccc3cc2C(=O)Nc2ccccn2)cc1OC	-71	2	2	71*	-5
COc1ccccc1NC(=O)Nc1nc(CC(=O)Nc2ccc(F)c(F)c2)cs1	-40	-1	52*	40	-13
O=C(Nc1nccs1)c1ccc2c(=O)n3c(nc2c1)CCCCC3	.	3	76*	.	1
COCn1c(-c2cccc(Br)c2)nc2ccccc21	-22	-2	53*	22	-5
Cc1ccc(-n2nc(C)c3c2OC(N)=C(C#N)C3c2ccncc2)cc1 (stereo not drawn)	19	-1	18	-19	10
C/C(=N\NC1=NCCN1)c1ccc(N)c([N+](=O)[O-])c1	19	2	31	-19	0
Cc1cc(NC(=O)c2ccc3nc(-c4ccccc4)c(-c4ccccc4)nc3c2)no1	-80	-1	1	80*	-3
CN(C)S(=O)(=O)n1cnc([C@@H]2[C@H]3C(=O)OC[C@@H]3C[C@@]23N=CN(Cc2ccccc2)C3=O)c1	31	0	1	-31	6
CCCOc1ccc(C(=O)CCC(=O)NNC(=O)c2cccs2)cc1	2	0	4	-2	.
CCOC(=O)N1CCC2CC1c1cc(-c3cccc(OC)c3)ccc12 (stereo not drawn)	-9	2	.	9	.
CCCOc1nc2c(c(=O)n(C)c(=O)n2C)n1Cc1cccc2ccccc12	3	1	0	-3	11
O=C(CCc1nnc(Cc2c[nH]c3ccccc23)o1)NC(C1CC1)C1CC1	-17	3	5	17	4
COc1ccc(C2CC(=O)c3sc(NC(C)=O)nc3C2)cc1 (stereo not drawn)	-1	-3	8	1	2
CC(C)(C)c1cc(CCC(=O)NNC(=S)NC(=O)c2ccccc2)cc(C(C)(C)C)c1O	-71	2	6	71*	0
CCC(C)(C)n1nnnc1CN1CCC(c2nc3ccc(C)cc3[nH]2)CC1	-6	0	16	6	-6
Cc1cc(=O)n2c(-c3ccccc3C)n[nH]c2n1	7	3	13	-7	17
COc1ccccc1OCCNc1cc(N2CCCCC2)ccc1[N+](=O)[O-]	-65	5	69*	65	1
Cc1ccc(C)c(-n2nnc3ccccc3c2=O)c1	.	2	.	.	.
SMILES	SR-BI uptake up	FXN GAA850 act	AHR act	SR-BI DiI inh	JMJD2C inh
C/C(=N\Nc1cc(-c2ccccc2)nc(-c2ccccc2)n1)c1ccc(O)c(C)c1	-94	0	-1	94*	-6
Cc1nc(-c2ccccc2)sc1-c1nc(-c2ccncc2)ncc1S(=O)(=O)c1ccccc1	-24	0	54*	24	15
COc1cc(NC(=O)c2cccnc2)c(OC)cc1NC(=O)c1ccc(Br)cc1	-32	2	43	32	-39
CCN(CC)c1ccc(/C=N/NC(=O)Nc2nonc2N)cc1	18	3	67*	-18	24
Nc1c(C(=O)N/N=C/c2ccc(OCc3ccccc3)cc2)cnn1-c1ccccc1	-22	0	4	22	-17
COc1ccc(-c2csc(Nc3cccnc3)n2)cc1	-60	3	54*	60	5
COc1ccc(OC)c(NC(=O)COC(=O)/C=C/c2ccc(Cl)cc2)c1	6	-1	-3	-6	1
CC(C)(C)Nc1ncnc2sc(-c3ccccc3)cc12	-19	1	6	19	-22
CCOC(=O)C1=C(C)OC(N)=C(C#N)C1c1ccc(C)s1 (stereo not drawn)	-9	-3	5	9	3
O=C(COC(=O)C1(c2ccccc2)CC1)N1CCN(c2ccc(F)cc2)CC1	-10	0	0	10	-49
CC1CCC(NC(=O)C(=O)Nc2ccc3c(c2)OCO3)CC1 (stereo not drawn)	5	2	49*	-5	9
COc1ccc(F)cc1S(=O)(=O)N1CCN(C(=O)c2ccco2)CC1	14	2	-4	-14	0
CC(=O)NCCNc1nc2c(-c3cccc(C)c3)nnn2c2ccccc12	-25	0	44	25	28
COc1ccc(C2C(C#N)=C(N)Oc3cc(O)ccc32)cc1C (stereo not drawn)	-81	1	0	81*	4
Cn1cc(C(C[N+](=O)[O-])c2ccccc2)c2ccccc21 (stereo not drawn)	.	0	2	.	3
C/C=C1\NC(=O)[C@H](CC(N)=O)N(C)C(=O)C([C@@H](C)O)NC(=O)C(CCCc2ccc(OC)cc2)NC(=O)[C@H](C(C)C)NC(=O)/C(=C\C)NC(=O)[C@H](O)[C@@H](C[C@@H](O)CCCCCCC)NC(=O)[C@H](C)NC(=O)CN(C)C(=O)[C@H](CCC(N)=O)NC1=O (stereo partly drawn)	?	0	.	-63	.
Cc1cc(C)c2c(N)c(C(=O)c3ccc(Cl)cc3Cl)sc2n1	-19	-1	34	19	-2
CC(CCc1ccccc1)NC(=O)CNC(=O)COc1ccccc1 (stereo not drawn)	-4	-1	1	4	11
COc1ccc2ccccc2c1/C=N/NC(=O)c1ccc([N+](=O)[O-])cc1	-40	0	0	40	-2
COc1ccccc1N1CCN(/N=C/C=C\c2ccccc2[N+](=O)[O-])CC1	-59	4	0	59	-4
CCn1c(=O)c(-c2nc3ccccc3[nH]2)c(O)c2ccccc21	.	.	69*	.	36
COc1ccc(-c2nc(NCCCN(C)C)c3ccccc3n2)cc1	10	3	26	-10	5
COc1cc(/C=C(\C#N)C(=O)Nc2ccc(SC(F)F)cc2)cc(OC)c1OC	-86	-1	2	86*	3
